Our source for the Activity and viability values is ChEMBL document CHEMBL1147249, “Sunpollenol and five other rearranged 3,4-seco-tirucallane-type triterpenoids from sunflower pollen and their inhibitory effects on Epstein-Barr virus activation” (J Nat Prod, 2003).

Holding throughout (type): cell-based
In data set [1] the test system is Raji. The data set is described as follows: Inhibition of 12-O-tetradecanoylphorbol-13-acetate-induced EBV-early antigen activation in human Raji cells assessed as early antigen induction at 1000 molar ratio after 48 hrs by conventional indirect immunofluorescence technique relative to TPA. Further details: scale not given: the % may be the effect or the level left. To be noted: human gammaherpesvirus 4. The method, boiled down:
(§1)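 Raji cells (1 × 10^6 cells/mL, RPMI-1640 with 10% FBS) were induced with 4 mM n-butyric acid plus […] TPA (20 ng/mL in DMSO). Test compound (32, 16, 3.2, 0.32 nmol in 1 mL) was present for 48 h at 37 °C. EA-positive cells were stained with NPC patient sera and detected by indirect immunofluorescence, at least 500 cells per assay, three repeats. Results are given as percent of butyrate+TPA control.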

In data set [2] the test system is Raji. The data set is described as follows: Inhibition of 12-O-tetradecanoylphorbol-13-acetate-induced EBV-early antigen activation in human Raji cells assessed as early antigen induction at 500 molar ratio after 48 hrs by conventional indirect immunofluorescence technique relative to TPA. Further details: scale not given: the % may be the effect or the level left. As to conditions: human gammaherpesvirus 4. The method, boiled down:
as §1

The subject of data set [3] is Raji. In words: Inhibition of 12-O-tetradecanoylphorbol-13-acetate-induced EBV-early antigen activation in human Raji cells assessed as early antigen induction at 100 molar ratio after 48 hrs by conventional indirect immunofluorescence technique relative to TPA. As to conditions: human gammaherpesvirus 4. Details: scale not given: the % may be the effect or the level left. Summed up: as §1

For data set [4], the system named is Raji. The data set is described as follows: Inhibition of 12-O-tetradecanoylphorbol-13-acetate-induced EBV-early antigen activation in human Raji cells assessed as early antigen induction at 10 molar ratio after 48 hrs by conventional indirect immunofluorescence technique relative to TPA. Further details: scale not given: the % may be the effect or the level left. As to conditions: human gammaherpesvirus 4. Summed up: as §1

A short description of data set [5]: Cytotoxicity against human Raji cells assessed as cell viability at 1000 molar ratio after 48 hrs by trypan blue staining method. As to conditions: read-out: Activity. The method, boiled down:
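Raji cells (EBV genome-carrying, nonproducer) at 1 × 10^6 cells/mL in RPMI-1640 with 10% FBS were exposed to 4 mM n-butyric acid, […] TPA and test compound at 37 °C in a CO2 incubator. Viability was scored by Trypan Blue staining and given as percent viable Raji cells.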

Turning to `C[C@@H](CC[C@@H]1OC1(C)C)[C@@H]1CC[C@]2(C)[C@H]3CC[C@@]4(C(C)(C)O)OCCC[C@H]4[C@]3(C)CC[C@@]12C`, the Activity came out at 0% in the data set on Raji [1], 27.3% with Raji [2], 75.9% in the data set on Raji [3] and 97.4% in the data set on Raji [4]. Besides, in data set [5], the viability at 48 h, 1000 molar ratio came to 70%.
On to `C[C@@H](CC[C@@H](O)C(C)(C)O)[C@@H]1CC[C@]2(C)[C@H]3CC[C@@]4(C(C)(C)O)OCCC[C@H]4[C@]3(C)CC[C@@]12C`, for which the Activity in the data set with Raji [1] turned out to be 0%; in the data set on Raji [2], 24.4%; in the data set with Raji [3], 72.4%; in the data set with Raji [4], 92.5%. In addition, the viability at 48 h, 1000 molar ratio in data set [5] came to 70%.
On to `CC1=C(/C=C/C(C)=C/C=C/C(C)=C/C=C/C=C(C)/C=C/C=C(C)/C=C/C2=C(C)CCCC2(C)C)C(C)(C)CCC1`, for which the Activity turned out to be 8.6% in the data set on Raji [1] and 100% in the data set with Raji [4].
Take `C[C@@H](C/C=C/C(C)(C)O)[C@@H]1CC[C@]2(C)[C@H]3CC[C@@]4(C(C)(C)O)OCCC[C@H]4[C@]3(C)CC[C@@]12C` [(23E)-23-DEHYDRO-25-HYDROXYSUNPOLLENOL]: the Activity with Raji [1] turned out to be 0%; in the data set on Raji [2], 22%; in the data set on Raji [3] it was 70.6%; in the data set with Raji [4] it was 90%. Moreover, the viability at 48 h, 1000 molar ratio in data set [5] came to 70%.
For `C[C@@H](CC[C@H]1OC1(C)C)[C@@H]1CC[C@]2(C)[C@H]3CC[C@@]4(C(C)(C)O)OCCC[C@H]4[C@]3(C)CC[C@@]12C` [(24R)-24,25-EPOXYSUNPOLLENOL] the same measures were 0%, 26.3%, 72.6%, 91.8% and 60%.
Consider `C[C@@H](CC[C@H](O)C(C)(C)O)[C@@H]1CC[C@]2(C)[C@H]3CC[C@@]4(C(C)(C)O)OCCC[C@H]4[C@]3(C)CC[C@@]12C` [(24S)-24,25-DIHYDROXYSUNPOLLENOL], for which the Activity in the data set on Raji [1] stood at 0%; in the data set with Raji [2], 25.3%; with Raji [3], 73.3%; in the data set with Raji [4] it was 94.2%. Besides, the viability at 48 h, 1000 molar ratio in data set [5] worked out at 70%.
Take `CC(C)=CCC[C@H](C)[C@@H]1CC[C@]2(C)[C@H]3CC[C@@]4(C(C)(C)O)OCCC[C@H]4[C@]3(C)CC[C@@]12C` [SUNPOLLENOL]: the Activity with Raji [1] is 3.1%; with Raji [2], 30.5%; in the data set on Raji [3] it was 74.3%; in the data set with Raji [4], 96.8%. Also, in data set [5], the viability at 48 h, 1000 molar ratio was 70%.
